Results gathered from unrelated publications.

Compound	assay	system	conditions	quantity	value
O=C(O)C1CCN(c2ncc(-c3ccc4c(c3)OCCCO4)s2)CC1	–	male Swiss mouse, plasma	oral, 30 mg/kg, 12 h, single dose	concentration	1640 ng/mL
c1cnc2ccc(Nc3nc(NC4CC4)c4nc[nH]c4n3)cc2c1	–	human, plasma	oral, 50 mg/m², patients	MRT(0-t)	6.4 h
CS(=O)(=O)CCC#N	–	human, plasma	oral, 300 mg, single dose, fasted	MRT	30.5 h
CC(C)(O)c1ccccc1-c1ccc2[nH]c(/C=C/c3ccc(C(F)(F)F)cc3)nc2c1	–	male human, plasma	oral, 5 mg, single dose, fasted, healthy volunteers	MRT	43.6 h
CC[C@H](C)[C@@H]1NC(=O)[C@@](C)(NC(=O)[C@H](CCCNC(=N)N)NC(=O)[C@H](CC(C)C)NC(=O)[C@@H](NC(=O)[C@H](CCC(N)=O)NC(=O)[C@H](CC(C)C)NC(C)=O)[C@@H](C)O)CCCC=CCCC[C@@](C)(C(=O)N[C@@H](CC(C)C)C(=O)N[C@@H](Cc2ccc3ccccc3c2)C(N)=O)NC(=O)[C@H](CCCNC(=N)N)NC(=O)[C@H](CCC(N)=O)NC1=O	–	male BALB/c mouse, plasma	intraperitoneal, 5 mg/kg	half-life	3.09 h
O=c1nc(N2CCN(CC3CCCCC3)CC2)sc2c([N+](=O)[O-])cc(C(F)(F)F)cc12	–	CD-1 mouse, lung	oral, 100 mg/kg, 15 min	concentration	431 ng/mL
CC(C)CN(C[C@@H](O)[C@H](Cc1ccccc1)NC(=O)O[C@H]1CO[C@H]2OCC[C@H]21)S(=O)(=O)c1ccc(N)cc1	–	BALB/c mouse, plasma	intravenous, 25 mg/kg, 6 h	concentration	119 ng/mL
COc1cc(/C=C/c2ccc(O)cc2)cc(OC)c1	HPLC	–	–	chromatographic logP	> 3.14
O=S(=O)(c1ccc(-c2ccc3nccc(Nc4ccncn4)c3c2)cc1)N1CCOCC1	–	female BALB/c mouse, plasma	intraperitoneal, 10 mg/kg, 24 h	concentration	0 ng/mL
c1ccc(-c2nc(N3CCC(c4ccccn4)C3)c3ccccc3n2)nc1 (stereo not drawn)	–	female BALB/c mouse, plasma	oral, 50 mg/kg, 1 h	concentration	2940 ng/mL
CC(C)(C)c1ccc(O)c(CN(Cc2cc(C(C)(C)C)ccc2O)C2CCC(NC(N)=O)CC2)c1 (stereo not drawn)	–	male C57BL/6 mouse, brain	intraperitoneal, 5 mg/kg, single dose	half-life	7.1 h
CC(C)Oc1cccc(-c2cnc(N3CCC(C(N)=O)CC3)s2)c1	–	male Swiss mouse, plasma	oral, 30 mg/kg, 8 h, single dose	concentration	8.49 ng/mL
Nc1ccc(-c2ccc3ncc(-c4noc(C(F)(F)F)n4)cc3c2)cc1	metabolic stability	beagle dog, liver microsomes	1 µM	scaled CLint	115 mL/min/kg
CC(C)(Nc1nc(-c2ccccn2)nc2ccccc12)c1ccccn1	–	female BALB/c mouse, plasma	oral, 50 mg/kg, 8 h	concentration	5860 ng/mL
CC1=NN(CNc2ccccn2)C(=O)C1=NNn1c(-c2ccccc2)nc2ccccc2c1=O	–	–	–	logP	3.87
